Measured values from ChEMBL document CHEMBL1123090, “Inhibition of liver alcohol dehydrogenase and ethanol metabolism by 3-substituted thiolane 1-oxides” (J Med Chem, 1985).

Assays:
[1] = In vitro inhibitory constant against rat liver alcohol dehydrogenase was determined
In short: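 Enzymes partially purified from liver (DEAE-cellulose, then AMP-agarose affinity), all steps 0–5 °C. Ethanol varied 0.4–2 mM, 0.5 mM NAD+, 83 mM potassium phosphate pH 7.3 with 40 mM KCl, 37 °C. At least three inhibitor levels; 32 initial velocities by A340. Kii from uncompetitive fit; one or two experiments.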

[2] = species on record: Rattus norvegicus; experiment: The Kii was determined with varied concentrations of inhibitor and ethanol by determining blood alcohol concentration in rats; format: functional
In short: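 Fed male Sprague-Dawley rats (175–280 g) given inhibitor ip at 0–1.0 mmol/kg in saline, then 10 min later ethanol 19.6 mmol/kg ip. Tail blood ethanol measured over time by GC with tert-butyl alcohol internal standard. Initial elimination rate taken from tangent after 60-min absorption phase; Kii by nonlinear fit.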

[3] = test system: Alcohol dehydrogenase (Macaca mulatta); experiment: In vitro inhibitory constant against monkey liver alcohol dehydrogenase was determined; details: Cercopithecidae
[4] = Compound dose that causes 50% toxicity in mice was determined; format: organism-based; details: mouse, in vivo
In short: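 Fed male Swiss-Webster mice (16–20 g) given ip injections of sulfoxide solutions at 0.1–10 M (the concentration of the injected solution), at 0.1 mL/10 g body weight.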

[5] = biological target: Alcohol dehydrogenase (Equus caballus) (UniProt P00327+P00328); experiment: In vitro inhibitory constant against horse liver alcohol dehydrogenase was determined

| SMILES | Kii [1] [µM] | Kii [2] [µmol/kg] | Kii [3] [µM] | LD50 [4] [µmol/kg] | Kii [5] [µM] |
| --- | --- | --- | --- | --- | --- |
| [O-][S+]1CCCC1 [TETRAMETHYLENE SULFOXIDE] | 130 | 340 | 1600 | 45000 |  |
| CCCCCCC1CC[S+]([O-])C1 (centres undefined) | 0.13 | 65 | 0.35 | 770 | 0.19 |
| [O-][S+]1CCC(c2ccccc2)C1 (centres undefined) | 1.1 | 87 | 1.5 | 4000 | 0.36 |
| CCCCC1CC[S+]([O-])C1 (centres undefined) | 1.1 | 11 | 2.3 | 1400 | 0.63 |
| CC1CC[S+]([O-])C1 (centres undefined) | 19 | 64 | 460 | 1300 | 7.5 |
